Data on ten molecules can be found in ChEMBL document CHEMBL4330148, “Discovery and Characterization of Cyclic and Acyclic Trypsin Inhibitors from Momordica dioica” (J Nat Prod, 2019).

The species named for one series is Bos taurus. Briefly: Inhibition of bovine pancreatic trypsin at 0.1 to 100 uM preincubated for 30 mins followed by L-BAPNA substrate addition and measured after 10 mins. An outline of the steps:
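Bovine pancreatic trypsin was dissolved in 1 mM HCl and diluted to 0.45 mg/mL in 50 mM Tris, 20 mM CaCl2, pH 8.2. Peptides (1 mM stock, eight-point 2-fold dilutions) were preincubated with trypsin for 30 min at 37 °C. L-BAPNA (0.435 mg/mL, 1% DMSO) was added for 10 min at room temperature, the reaction was stopped with 30% HOAc, and A410 was read. MCoTI-II was the reference inhibitor. Triplicate.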

For a further series, the system named is PC-3. Briefly: Cytotoxicity against human PC3 cells after 24 hrs by MTT assay. As to conditions: pc-3, 24 h. In kind it is cell-based. An outline of the steps: (§1)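 HT-29, MCF7 and PC-3 cells were grown in DMEM with 10% FBS and 1% penicillin–streptomycin at 37 °C under 5% CO2. They were seeded at 2000 cells/well and grown 24 h. Peptides were added in triplicate at final concentrations of 0.05–100 μM for 24 h. 1% Triton X-100 and medium alone served as controls. MTT (5 mg/mL in PBS) was added for 4 h, formazan was dissolved in DMSO, and absorbance was read at 570 nm.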

Series [1] in a line: Cytotoxicity against Spodoptera frugiperda Sf9 cells after 3 hrs by MTT assay. As to conditions: sf9, 3 h. (Tetrazolium dyes change colour on reduction, which living cells bring about.)
The subject of a further series is HT-29. In words: Cytotoxicity against human HT-29 cells after 24 hrs by MTT assay. In kind it is cell-based. As to conditions: ht-29, 24 h. In short, it runs like this: as §1
The nature of series [2]: Stability in 100% human serum at 30 uM after 24 hrs by RP-HPLC analysis. Type of series: ADME, cell-free.
A further series has as its system MCF7. Briefly: Cytotoxicity against human MCF7 cells after 24 hrs by MTT assay. Type of series: cell-based. As to conditions: mcf7, 24 h. In short, it runs like this: as §1
Series [3] in a line: Drug metabolism in 100% human serum at 30 uM up to 4 hrs by RP-HPLC analysis. In kind it is ADME, cell-free.

Calls of active or inactive are those of the source. The calls are words filed in the database; no cut-off is given here. Bridge positions count the residues as written; N and C are the ends. Peptide text beside a SMILES is read from it.

On to `CC[C@H](C)[C@@H]1NC(=O)[C@@H]2CSSC[C@H](NC(=O)[C@@H](NC(=O)[C@@H](CCCNC(=N)N)NC(=O)C3CCC(=O)N3)C(C)C)C(=O)N3CCC[C@H]3C(=O)N[C@@H](CCCNC(=N)N)C(=O)N[C@@H]([C@@H](C)CC)C(=O)N[C@@H](CC(C)C)C(=O)N[C@@H](CCCCN)C(=O)N[C@@H](CCCCN)C(=O)N[C@H]3CSSC[C@H](NC1=O)C(=O)N[C@@H](CCC(N)=O)C(=O)NCC(=O)N[C@@H](CC(N)=O)C(=O)NCC(=O)N[C@@H](Cc1ccc(O)cc1)C(=O)N[C@H](C(=O)NCC(N)=O)CSSC[C@H](NC(=O)[C@H](CC(=O)O)NC(=O)[C@H](CO)NC(=O)[C@H](CC(=O)O)NC(=O)[C@H](CCCNC(=N)N)NC(=O)[C@H](CCCNC(=N)N)NC3=O)C(=O)N1CCC[C@H]1C(=O)NCC(=O)N[C@@H](CCC(=O)O)C(=O)N2` (some centres not stated), for which the inhibition entry in the series filed under Bos taurus was “Active”.
As to `CC[C@H](C)[C@@H]1NC(=O)[C@H](CCCNC(=N)N)NC(=O)[C@@H]2CCCN2C(=O)[C@@H]2CSSC[C@@H]3NC(=O)[C@H](C)NC(=O)[C@H](CO)NC(=O)[C@@H]4CCCN4C(=O)[C@@H]4CSSC[C@H](NC(=O)[C@H](Cc5ccc(O)cc5)NC(=O)CNC(=O)[C@H](CC(N)=O)NC(=O)CNC(=O)[C@H](CCC(N)=O)NC(=O)[C@H](CSSC[C@H](NC(=O)[C@H](CCCCN)NC(=O)[C@H](CCC(N)=O)NC(=O)[C@H](CC(C)C)NC1=O)C(=O)N[C@@H](CCCNC(=N)N)C(=O)N[C@@H](CCCNC(=N)N)C(=O)N[C@@H](CC(N)=O)C(=O)N[C@@H](CO)C(=O)N[C@@H](CC(=O)O)C(=O)N4)NC(=O)[C@H](C(C)C)NC3=O)C(=O)NCC(=O)N[C@@H](CO)C(=O)NCC(=O)N[C@@H](CO)C(=O)N[C@@H](CC(=O)O)C(=O)NCC(=O)NCC(=O)N[C@@H](C)C(=O)N2`, the Activity entry (in the series with PC-3; in series [1]; with HT-29; in the series with MCF7) was “Non-Toxic” each time. For the same molecule, in series [2], the Stability result is “Stable”.
As to `CC[C@H](C)[C@@H]1NC(=O)[C@H](CCCCN)NC(=O)[C@@H]2CCCN2C(=O)[C@@H]2CSSC[C@@H]3NC(=O)[C@H](C)NC(=O)CNC(=O)[C@@H]4CCCN4C(=O)[C@@H]4CSSC[C@H](NC(=O)[C@H](Cc5ccc(O)cc5)NC(=O)CNC(=O)[C@H](CC(N)=O)NC(=O)CNC(=O)[C@H](CCC(N)=O)NC(=O)[C@H](CSSC[C@H](NC(=O)[C@H](CCCCN)NC(=O)[C@H](CCC(N)=O)NC(=O)[C@H](CC(C)C)NC1=O)C(=O)N[C@@H](CCCNC(=N)N)C(=O)N[C@@H](CCCNC(=N)N)C(=O)N[C@@H](CC(=O)O)C(=O)N[C@@H](CO)C(=O)N[C@@H](CC(=O)O)C(=O)N4)NC(=O)[C@H](C(C)C)NC3=O)C(=O)NCC(=O)N[C@@H](CO)C(=O)NCC(=O)N[C@@H](CO)C(=O)N[C@@H](CC(=O)O)C(=O)NCC(=O)NCC(=O)N[C@@H](C)C(=O)N2`, the Activity entry (in the series with PC-3; in series [1]; with HT-29; with MCF7) was “Non-Toxic” each time. Also, the Stability result in series [2] is reported as “Stable”.
For `CC[C@H](C)[C@@H]1NC(=O)[C@@H]2CSSC[C@@H]3NC(=O)[C@H](C)NC(=O)CNC(=O)CNC(=O)[C@H](CC(=O)O)NC(=O)[C@H](CO)NC(=O)CNC(=O)[C@H](CO)NC(=O)CNC(=O)[C@@H]4CSSC[C@H](NC(=O)[C@H](CC(=O)O)NC(=O)[C@H](CO)NC(=O)[C@H](CC(=O)O)NC(=O)[C@H](CCCNC(=N)N)NC(=O)[C@H](CCCNC(=N)N)NC(=O)[C@H](CSSC[C@H](NC1=O)C(=O)N[C@@H](CCCNC(=N)N)C(=O)NCC(=O)N[C@@H](CC(N)=O)C(=O)NCC(=O)N[C@@H](Cc1ccc(O)cc1)C(=O)N4)NC(=O)[C@H](CCCNC(=N)N)NC(=O)[C@H](CCC(N)=O)NC(=O)[C@H](CC(C)C)NC(=O)[C@H]([C@@H](C)CC)NC(=O)[C@H](CCCCN)NC(=O)[C@@H]1CCCN1C3=O)C(=O)N1CCC[C@H]1C(=O)NCC(=O)N[C@@H](C)C(=O)N2` (cyclo(ACICRGNGYCGSGSDGGACPKILQRCRRDSDCPG); disulfide 2-19, 4-26, 10-32), in the series filed under Bos taurus, the inhibition result was “Active”. Also, the Activity entry (in the series with PC-3; in series [1]; in the series on HT-29; in the series with MCF7) was “Non-Toxic” in each case. Moreover, the Stability result in series [2] was “Stable”.
Consider H-WQELYQLKY-OH, for which, in series [3], the Drug metabolism entry is on record as “Metabolite_Detected”.
On to `CC[C@H](C)[C@@H]1NC(=O)[C@@H]2CSSC[C@@H]3NC(=O)[C@H](C)NC(=O)CNC(=O)CNC(=O)[C@H](CC(=O)O)NC(=O)[C@H](CO)NC(=O)CNC(=O)[C@H](CO)NC(=O)CNC(=O)[C@@H]4CSSC[C@H](NC(=O)[C@H](CC(=O)O)NC(=O)[C@H](CO)NC(=O)[C@H](CC(=O)O)NC(=O)[C@H](CCCNC(=N)N)NC(=O)[C@H](CCCNC(=N)N)NC(=O)[C@H](CSSC[C@H](NC1=O)C(=O)N[C@@H](CCC(N)=O)C(=O)NCC(=O)N[C@@H](CC(N)=O)C(=O)NCC(=O)N[C@@H](Cc1ccc(O)cc1)C(=O)N4)NC(=O)[C@H](CCCCN)NC(=O)[C@H](CCCCN)NC(=O)[C@H](CC(C)C)NC(=O)[C@H]([C@@H](C)CC)NC(=O)[C@H](CCCNC(=N)N)NC(=O)[C@@H]1CCCN1C3=O)C(=O)N1CCC[C@H]1C(=O)N[C@@H](CO)C(=O)N[C@@H](C)C(=O)N2`, for which, in the series filed under Bos taurus, the inhibition entry is “Active”. Further, the Activity result (in the series on PC-3; in series [1]; with HT-29; in the series on MCF7) was “Non-Toxic” in each case. Moreover, the Stability entry in series [2] was “Stable”.
`CC[C@H](C)[C@@H]1NC(=O)[C@@H]2CSSC[C@H](NC(=O)[C@@H](NC(=O)[C@H](CCCNC(=N)N)NC(=O)[C@@H]3CCC(=O)N3)C(C)C)C(=O)N3CCC[C@H]3C(=O)N[C@@H](CCCNC(=N)N)C(=O)N[C@@H]([C@@H](C)CC)C(=O)N[C@@H](CC(C)C)C(=O)N[C@@H](CCCCN)C(=O)N[C@@H](CCCCN)C(=O)N[C@H]3CSSC[C@H](NC1=O)C(=O)N[C@@H](CCC(N)=O)C(=O)NCC(=O)N[C@@H](CC(N)=O)C(=O)NCC(=O)N[C@@H](Cc1ccc(O)cc1)C(=O)N[C@H](C(=O)NCC(N)=O)CSSC[C@H](NC(=O)[C@H](CC(=O)O)NC(=O)[C@H](CO)NC(=O)[C@H](CC(=O)O)NC(=O)[C@H](CCCNC(=N)N)NC(=O)[C@H](CCCNC(=N)N)NC3=O)C(=O)N1CCC[C@H]1C(=O)NCC(=O)N[C@@H](CCC(=O)O)C(=O)N2`: the Activity result (in the series with PC-3; in series [1]; in the series on HT-29; with MCF7) was “Non-Toxic” in each case. For the same molecule, in series [2], the Stability entry is given as “Stable”.
Regarding `CC[C@H](C)[C@@H]1NC(=O)[C@H](CCCNC(=N)N)NC(=O)[C@@H]2CCCN2C(=O)[C@@H]2CSSC[C@@H]3NC(=O)[C@H](C)NC(=O)CNC(=O)[C@@H]4CCCN4C(=O)[C@@H]4CSSC[C@H](NC(=O)[C@H](Cc5ccc(O)cc5)NC(=O)CNC(=O)[C@H](CC(N)=O)NC(=O)CNC(=O)[C@H](CCCNC(=N)N)NC(=O)[C@H](CSSC[C@H](NC(=O)[C@H](CCCCN)NC(=O)[C@H](CCCCN)NC(=O)[C@H](CC(C)C)NC1=O)C(=O)N[C@@H](CCCNC(=N)N)C(=O)N[C@@H](CCCNC(=N)N)C(=O)N[C@@H](CC(=O)O)C(=O)N[C@@H](CO)C(=O)N[C@@H](CC(=O)O)C(=O)N4)NC(=O)[C@H](C(C)C)NC3=O)C(=O)NCC(=O)N[C@@H](CO)C(=O)NCC(=O)N[C@@H](CO)C(=O)N[C@@H](CC(=O)O)C(=O)NCC(=O)NCC(=O)N[C@@H](C)C(=O)N2`, the inhibition entry in the series filed under Bos taurus was “Active”. Also, the Activity result (in the series on PC-3; in series [1]; with HT-29; in the series with MCF7) was “Non-Toxic” throughout. In series [2], the Stability entry was “Stable”.
For `CC[C@H](C)[C@@H]1NC(=O)[C@H](CCCCN)NC(=O)[C@@H]2CCCN2C(=O)[C@@H]2CSSC[C@@H]3NC(=O)[C@H](C)NC(=O)CNC(=O)[C@@H]4CCCN4C(=O)[C@@H]4CSSC[C@H](NC(=O)[C@H](Cc5ccc(O)cc5)NC(=O)CNC(=O)[C@H](CC(N)=O)NC(=O)CNC(=O)[C@H](CCC(N)=O)NC(=O)[C@H](CSSC[C@H](NC(=O)[C@H](CCCCN)NC(=O)[C@H](CCC(N)=O)NC(=O)[C@H](CC(C)C)NC1=O)C(=O)N[C@@H](CCCNC(=N)N)C(=O)N[C@@H](CCCNC(=N)N)C(=O)N[C@@H](CC(=O)O)C(=O)N[C@@H](CO)C(=O)N[C@@H](CC(=O)O)C(=O)N4)NC(=O)[C@H](C(C)C)NC3=O)C(=O)NCC(=O)N[C@@H](CO)C(=O)NCC(=O)N[C@@H](CO)C(=O)N[C@H](CC(=O)O)C(=O)NCC(=O)NCC(=O)N[C@@H](C)C(=O)N2`, the inhibition result in the series filed under Bos taurus was “Active”.
The same measure, in the same setting: to `CC[C@H](C)[C@@H]1NC(=O)[C@H](CCCNC(=N)N)NC(=O)[C@@H]2CCCN2C(=O)[C@@H]2CSSC[C@@H]3NC(=O)[C@H](C)NC(=O)[C@H](CO)NC(=O)[C@@H]4CCCN4C(=O)[C@@H]4CSSC[C@H](NC(=O)[C@H](Cc5ccc(O)cc5)NC(=O)CNC(=O)[C@H](CC(N)=O)NC(=O)CNC(=O)[C@H](CCC(N)=O)NC(=O)[C@H](CSSC[C@H](NC(=O)[C@H](CCCCN)NC(=O)[C@H](CCC(N)=O)NC(=O)[C@H](CC(C)C)NC1=O)C(=O)N[C@@H](CCCNC(=N)N)C(=O)N[C@@H](CCCNC(=N)N)C(=O)N[C@@H](CC(N)=O)C(=O)N[C@@H](CO)C(=O)N[C@@H](CC(=O)O)C(=O)N4)NC(=O)[C@H](C(C)C)NC3=O)C(=O)NCC(=O)N[C@@H](CO)C(=O)NCC(=O)N[C@@H](CO)C(=O)N[C@H](CC(=O)O)C(=O)NCC(=O)NCC(=O)N[C@@H](C)C(=O)N2` belongs “Active”.
